Reference: ChEMBL document CHEMBL1157349, “2-Substituted piperazine-derived imidazole carboxamides as potent and selective CCK1R agonists for the treatment of obesity” (Bioorg Med Chem Lett, 2008)

Legend:
[1] = molecular target: T1, Cholecystokinin receptor type A (Homo sapiens, UniProt P32238); experiment: Agonist activity at human CCK1 receptor; assay type: functional
T1 sequence (P32238 whole entry): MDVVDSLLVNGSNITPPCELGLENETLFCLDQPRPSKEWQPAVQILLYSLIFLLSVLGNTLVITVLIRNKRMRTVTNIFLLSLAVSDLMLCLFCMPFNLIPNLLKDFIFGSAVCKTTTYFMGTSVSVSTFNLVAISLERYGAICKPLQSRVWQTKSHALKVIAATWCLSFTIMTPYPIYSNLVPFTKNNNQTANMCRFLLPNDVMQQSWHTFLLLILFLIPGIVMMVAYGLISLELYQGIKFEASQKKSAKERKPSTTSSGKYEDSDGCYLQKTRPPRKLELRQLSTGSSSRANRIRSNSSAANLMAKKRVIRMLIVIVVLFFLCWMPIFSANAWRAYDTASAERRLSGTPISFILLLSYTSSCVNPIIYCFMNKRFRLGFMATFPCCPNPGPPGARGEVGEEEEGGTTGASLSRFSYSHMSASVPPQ
Summary of the method: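 Human CCK1 receptor agonism measured in a CCK_IP3 functional assay with NFAT read-out. Values are means of ≥3 experiments, with standard deviations <75% of the average.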

[2] = molecular target: T2, Cholecystokinin receptor type A (Homo sapiens) (UniProt P32238); experiment: Agonist activity at human CCK1 receptor relative to cholecystokinin 8; assay type: functional
T2 sequence (whole entry): T1 sequence (P32238 whole entry)

[3] = molecular target: T1, Cholecystokinin receptor type A; experiment: Inhibition of human CCK1 receptor
[4] = molecular target: T3, Cholecystokinin receptor type A (Mus musculus, UniProt O08786); experiment: Agonist activity at mouse CCK1 receptor; assay type: functional
T3 sequence (O08786 whole entry): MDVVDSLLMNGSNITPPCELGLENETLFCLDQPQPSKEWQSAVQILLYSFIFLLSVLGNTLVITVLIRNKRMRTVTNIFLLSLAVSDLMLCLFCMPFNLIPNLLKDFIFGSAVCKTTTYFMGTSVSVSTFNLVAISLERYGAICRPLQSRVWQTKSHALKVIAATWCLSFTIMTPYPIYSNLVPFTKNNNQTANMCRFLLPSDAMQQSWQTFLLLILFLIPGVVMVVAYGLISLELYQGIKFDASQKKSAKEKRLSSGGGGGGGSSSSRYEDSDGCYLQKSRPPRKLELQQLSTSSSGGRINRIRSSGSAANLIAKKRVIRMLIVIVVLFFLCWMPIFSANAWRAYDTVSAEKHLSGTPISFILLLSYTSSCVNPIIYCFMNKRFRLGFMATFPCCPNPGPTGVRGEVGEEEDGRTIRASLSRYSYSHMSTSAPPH
Summary of the method: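 Mouse CCK1 receptor agonism measured in a CCK_IP3 functional assay in K1 cells. Values are means of ≥3 experiments, with standard deviations <75% of the average.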

[5] = molecular target: T4, Cholecystokinin receptor type A (Mus musculus) (UniProt O08786); experiment: Agonist activity at mouse CCK1 receptor relative to cholecystokinin 8; assay type: functional
T4 sequence (whole entry): T3 sequence (O08786 whole entry)

[6] = system: Mus musculus; experiment: Suppression of 18 hrs overnight food intake in mouse at 3 mg/kg, po relative to control; assay type: functional
Summary of the method: (§1)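 Lean mice were dosed orally in 10% Tw80 in water. Overnight food intake was measured and expressed relative to vehicle-dosed mice.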

[7] = system: Mus musculus; experiment: Suppression of 18 hrs overnight food intake in mouse at 0.3 mg/kg, po relative to control; assay type: functional; summary of the method: as §1
[8] = Volume of distribution in mouse at 1 mg/kg, iv and 10 mg/kg, po; assay type: ADME, organism-based; conditions: in vivo
[9] = system: Mus musculus; experiment: AUC in mouse at 10 mg/kg, po; assay type: ADME, organism-based, Plasma; parameters: dose 10 mg/kg, route oral; conditions: in vivo
[10] = Half life in mouse at 1 mg/kg, iv and 10 mg/kg, po; assay type: ADME, organism-based; conditions: in vivo
[11] = system: Mus musculus; experiment: Oral bioavailability in mouse at 10 mg/kg; assay type: ADME, organism-based; conditions: in vivo
[12] = Cmax in mouse at 10 mg/kg, po; assay type: ADME, organism-based; parameters: dose 10 mg/kg, route oral; conditions: in vivo
[13] = Tmax in mouse at 1 mg/kg, iv and 10 mg/kg, po; assay type: ADME, organism-based; conditions: in vivo
[14] = system: Mus musculus; experiment: Suppression of 48 hrs overnight food intake in wild type mouse at 3 mg/kg, po relative to control; assay type: functional
Summary of the method: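 Wild-type and CCK1R^-/- mice received an oral dose of 3 mpk. Food intake was measured at 18 h and 48 h and compared with vehicle.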

[15] = organism: Mus musculus; experiment: Gastrointestinal toxicity in wild type mouse; assay type: organism-based; conditions: in vivo
[16] = organism: Mus musculus; experiment: Gastrointestinal toxicity in CCK1 receptor deficient mouse; assay type: organism-based; conditions: in vivo

Structure (SMILES) | EC50 [1] | Activity [2] | IC50 [3] | other results
CCOc1cccc(-n2cc(C(=O)N3CCN(c4cc(C(=O)O)c5ccccc5c4)C[C@@H]3COCC(=O)O)nc2-c2ccc(C)cc2)c1 | 0.097 nM | 85% | 0.14 nM | 
CCOc1cccc(-n2cc(C(=O)N3CCN(c4cc(C(=O)O)c5ccccc5c4)C[C@H]3CNC(C)=O)nc2-c2ccc(C)cc2F)c1 | 0.033 nM | 70% | 0.058 nM | EC50 [4]: 0.13 nM; Activity [5]: 77%; Activity [6]: 18%
CCOc1cccc(-n2cc(C(=O)N3CCN(c4cc(C(=O)O)c5ccccc5c4)C[C@@H]3CNS(C)(=O)=O)nc2-c2ccc(C)cc2)c1 | 0.095 nM | 72% | 0.12 nM | 
CCOc1cccc(-n2cc(C(=O)N3CCN(c4cnc5ccccc5c4)C[C@@H]3COC(C)=O)nc2-c2ccc(C)cc2)c1 | 0.25 nM | 104% | 0.24 nM | 
CCOc1cccc(-n2cc(C(=O)N3CCN(c4cc(C(=O)O)c5ccccc5c4)C[C@H]3C(=O)NC(C)C)nc2-c2ccc(C)cc2)c1 | 0.053 nM | 103% | 0.016 nM | EC50 [4]: 0.11 nM; Activity [5]: 110%; Activity [7]: 19%; Activity [6]: 45%; Vd [8]: 3.7 L/kg; AUC [9]: 0.15 µM·h; half-life [10]: 150 min; F [11]: 11%; Cmax [12]: 180 nM; Tmax [13]: 5.5 h
CCOc1cccc(-n2cc(C(=O)N3CCN(c4cc(C(=O)O)c5ccccc5c4)C[C@@H]3CNC(=O)NC)nc2-c2ccc(C)cc2)c1 | 0.13 nM | 74% | 0.08 nM | 
CCOc1cccc(-n2cc(C(=O)N3CCN(c4cc(C(=O)O)c5ccccc5c4)C[C@H]3COCC(=O)O)nc2-c2ccc(C)cc2F)c1 | 0.034 nM | 106% | 0.041 nM | 
CCOc1cccc(-n2cc(C(=O)N3CCN(c4cnc5ccccc5c4)C[C@H]3C(=O)NC(C)C)nc2-c2ccc(C)cc2)c1 | 0.14 nM | 102% | 0.24 nM | 
CCOc1cccc(-n2cc(C(=O)N3CCN(c4cnc5ccccc5c4)C[C@H]3CNC(C)=O)nc2-c2ccc(C)cc2)c1 | 0.097 nM | 104% | 0.39 nM | 
CCOc1cccc(-n2cc(C(=O)N3CCN(c4cnc5ccccc5c4)C[C@@H]3C(=O)NC(C)C)nc2-c2ccc(C)cc2)c1 | 0.18 nM | 87% | 0.21 nM | 
CCOc1cccc(-n2cc(C(=O)N3CCN(c4cc(C(=O)O)c5ccccc5c4)C[C@H]3CNC(=O)NC)nc2-c2ccc(C)cc2F)c1 | 0.074 nM | 90% | 0.097 nM | 
CCOc1cccc(-n2cc(C(=O)N3CCN(c4cnc5ccccc5c4)C[C@H]3C(=O)NCC(=O)O)nc2-c2ccc(C)cc2)c1 | 0.089 nM | 82% | 0.018 nM | EC50 [4]: 0.11 nM; Activity [5]: 99%
CCOc1cccc(-n2cc(C(=O)N3CCN(c4cc(C(=O)O)c5ccccc5c4)C[C@@H]3C(=O)NC(C)C)nc2-c2ccc(C)cc2)c1 | 0.082 nM | 94% | 0.11 nM | 
CCOc1cccc(-n2cc(C(=O)N3CCN(c4cc(C(=O)O)c5ccccc5c4)CC3)nc2-c2ccc(C)cc2F)c1 | 0.055 nM |  | 0.04 nM | Activity [5]: 56%; Activity [7]: 13%; Activity [6]: 86%; AUC [9]: 0.61 µM·h; Tmax [13]: 0.6 h
CCOc1cccc(-n2cc(C(=O)N3CCN(c4cnc5ccccc5c4)C[C@@H]3CNC(C)=O)nc2-c2ccc(C)cc2)c1 | 0.1 nM | 91% | 0.25 nM | 
CCOc1cccc(-n2cc(C(=O)N3CCN(c4cc(C(=O)O)c5ccccc5c4)CC3)nc2-c2ccc(C)cc2)c1 |  |  |  | Activity [5]: 103%; Activity [7]: 18%; Activity [6]: 82%; AUC [9]: 0.39 µM·h; Tmax [13]: 6.7 h
CCOc1cccc(-n2cc(C(=O)N3CCN(c4cnc5ccccc5c4)C[C@@H]3CNS(C)(=O)=O)nc2-c2ccc(C)cc2)c1 | 0.21 nM | 100% | 0.43 nM | 
CCOc1cccc(-n2cc(C(=O)N3CCN(c4cnc5ccccc5c4)C[C@H]3CNS(C)(=O)=O)nc2-c2ccc(C)cc2)c1 | 0.46 nM | 117% | 0.73 nM | 
CCOc1cccc(-n2cc(C(=O)N3CCN(c4cnc5ccccc5c4)C[C@H]3COC(C)=O)nc2-c2ccc(C)cc2)c1 | 0.77 nM | 118% | 0.47 nM | 
CCOc1cccc(-n2cc(C(=O)N3CCN(c4cc(C(=O)O)c5ccccc5c4)C[C@@H]3CNC(C)=O)nc2-c2ccc(C)cc2)c1 | 0.04 nM | 67% | 0.08 nM | 
CCOc1cccc(-n2cc(C(=O)N3CCN(c4cnc5ccccc5c4)C[C@H]3COCC(=O)O)nc2-c2ccc(C)cc2)c1 | 0.065 nM | 93% | 0.052 nM | 
CCOc1cccc(-n2cc(C(=O)N3CCN(c4cc(C(=O)O)c5ccccc5c4)C[C@H]3C(=O)NC(C)C)nc2-c2ccc(C)cc2F)c1 | 0.071 nM | 94% | 0.01 nM | EC50 [4]: 0.034 nM; Activity [5]: 94%; Activity [7]: 32%; Activity [6]: 92%; Activity [14]: 85%; Vd [8]: 0.42 L/kg; AUC [9]: 0.1 µM·h; half-life [10]: 138 min; F [11]: 4%; Cmax [12]: 180 nM; Tmax [13]: 8 h; Activity [15]: Toxic; Activity [16]: Non-toxic
CCOc1cccc(-n2cc(C(=O)N3CCN(c4cnc5ccccc5c4)C[C@@H]3CNC(=O)NC)nc2-c2ccc(C)cc2)c1 | 0.16 nM | 70% | 0.56 nM | 
CCOc1cccc(-n2cc(C(=O)N3CCN(c4cc(C(=O)O)c5ccccc5c4)C[C@H]3CNS(C)(=O)=O)nc2-c2ccc(C)cc2F)c1 | 0.1 nM | 97% | 0.067 nM | 
CCOc1cccc(-n2cc(C(=O)N3CCN(c4cnc5ccccc5c4)C[C@@H]3COCC(=O)O)nc2-c2ccc(C)cc2)c1 | 0.097 nM | 96% | 0.039 nM | EC50 [4]: 0.5 nM; Activity [5]: 84%
